Rows were chosen to be rich in hits. Some 3.5% of all compounds tested hit in one or more screens of this group.
APP 5'UTR act = activates APP 5'UTR luciferase reporter | SH-SY5Y APP 5'UTR luciferase reporter, luminescence; zero percent = DMSO vehicle wells | 190,000 compounds, 1% hits | activation, % at 2 µM;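 active = activation above a set limit, based on mean plus 3 SD of controls, cut at about 140% in these data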
STAT1 act = activators of IFN-gamma induced STAT1 signaling; NIH 3T3 STAT1-luciferase reporter, luminescence; 100% = IFN-gamma alone, no compound; activation (% of control), % at 5.5 µM; 200,000 compounds, 2.6% hits;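 active = activation above the screen-wide mean activation plus 3 SD, cut at about 130% in these data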
Pf gamet viab = inhibitors of late stage P. falciparum gametocyte viability | 150,000 compounds, 0.065% hits | P. falciparum stage V gametocytes, ATP luminescence, 24 h | inhibition, % at 10.9 µM;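 active = inhibition above the mean plus 3 SD of compounds within the control limits, set per campaign, cut at about 38% in these data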
FLuc stim CS = affects firefly luciferase, flagging false hits in luciferase stimulation screens; AID 1027; P08659; activation factor at 10 µM; 200,000 tested, under 10 active; ATPlite luciferase biochemical, luminescence, 10 min; 0 = ATP-free wells, 1 = DMSO control;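 active = luciferase activation factor, scaled between plate controls, of at least 2 with compound at 10 µM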
Target sequence (P08659 whole entry, looked up): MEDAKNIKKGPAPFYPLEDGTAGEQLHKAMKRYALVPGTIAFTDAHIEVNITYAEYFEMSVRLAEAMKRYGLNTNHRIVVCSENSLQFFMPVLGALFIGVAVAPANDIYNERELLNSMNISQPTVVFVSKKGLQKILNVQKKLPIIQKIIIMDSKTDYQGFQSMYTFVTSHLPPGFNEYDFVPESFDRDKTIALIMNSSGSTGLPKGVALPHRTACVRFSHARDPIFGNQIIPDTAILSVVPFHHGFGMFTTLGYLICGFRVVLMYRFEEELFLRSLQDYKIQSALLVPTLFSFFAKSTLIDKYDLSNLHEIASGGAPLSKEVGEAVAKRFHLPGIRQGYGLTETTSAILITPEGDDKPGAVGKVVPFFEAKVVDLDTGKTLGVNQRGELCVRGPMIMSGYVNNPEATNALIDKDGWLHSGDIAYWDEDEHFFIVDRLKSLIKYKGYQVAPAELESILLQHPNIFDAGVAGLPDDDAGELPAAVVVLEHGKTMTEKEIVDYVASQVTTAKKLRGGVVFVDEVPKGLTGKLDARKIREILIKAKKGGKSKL
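Assay system – cell-free luciferase reagent · Medium – PBS-based ATP solution · Dosing – test compounds dosed from 2 mM stocks in 100% DMSO · Timing – 10 min, room temperature · Technique – light output (luminescence) · Measure – luminescence gain marking luciferase activators · Controls – No-ATP low control, compound-free enzyme-plus-ATP high control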
NF-kB expr up = raises NF-kB expression in human neuronal cells | NF-kB reporter expression; hits give high values | fold change at 12.5 µM | 190,000 compounds, 1.6% hits; in the data active = fold change above about 3.3
FLuc inhib CS = counter-screen for luciferase assay inhibitors: firefly luciferase inhibition; AID 1006; inhibition, % at 10 µM; P08659; 200,000 compounds, 1.5% hits; ATPLite firefly luciferase biochemical luminescence, 10 min;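 active = inhibition above about 50% when tested at 10 µM, limit read from the data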
Of the large screens only hits and unclear results are named; the others gave an inactive call.

CN(C)/C=C(/C#N)C(=O)c1cccc(Oc2ccc(C(C)(C)C)cc2)c1	none (no result: Pf gamet viab)
CCOC(=O)c1c(C)oc2c1cc(O)c1ccccc12	APP 5'UTR act 171.7, NF-kB expr up 3.31 (no result: Pf gamet viab)
CCc1ccc(NC(=O)c2cnc3n(c2=O)CCS3)cc1	STAT1 act 130.8 (no result: Pf gamet viab)
O=C(C(Cc1ccccc1)N1C(=O)c2ccccc2C1=O)N1CCc2ccccc21 (stereo unspecified)	none (no result: Pf gamet viab)
C=CCn1c(SCc2c(C)noc2C)nc2ccccc2c1=O	NF-kB expr up 3.38 (no result: Pf gamet viab)
Cc1ccc(N2CC(O)(c3cccs3)[N+]3=C2CCCC3)cc1 (stereo unspecified)	none
OCCN1CCN(C2CCC(c3ccc(F)cc3)c3ccc(F)cc32)CC1 (stereo unspecified)	none (no result: APP 5'UTR act, STAT1 act, FLuc stim CS, NF-kB expr up, FLuc inhib CS)
N#C/C(=C\c1ccccc1)c1ccccn1	STAT1 act 130
CC1(C)CC(=O)C/C(=N/Nc2nc3ccccc3s2)C1	none
CC1=NN(c2ccccc2)C(=O)/C1=C\c1cc(C)n(-c2cccnc2)c1C	none (no result: APP 5'UTR act, STAT1 act, FLuc stim CS, NF-kB expr up, FLuc inhib CS)
COc1ccc(C(=O)/C=C/c2ccc(N(C)C)cc2)c(OC)c1	none (no result: APP 5'UTR act, STAT1 act, FLuc stim CS, NF-kB expr up, FLuc inhib CS)
O=C(Nc1ccc(-c2nnn(CC(=O)N3CCN(C(=O)c4ccco4)CC3)n2)cc1)c1ccccc1F	FLuc inhib CS 56
O=c1c2c(nc3cc(-c4cccc(F)c4)[nH]n13)CCC2	STAT1 act 130.1, NF-kB expr up 4.2 (no result: Pf gamet viab)
COc1cc(C(=O)Nc2ccc3c(c2)OCCO3)ccc1OC(F)F	STAT1 act 140, NF-kB expr up 3.4, FLuc inhib CS 59 (no result: Pf gamet viab)
OC1(C#CCN2CCCC2)CCCCC1	none (no result: APP 5'UTR act, STAT1 act, FLuc stim CS, NF-kB expr up, FLuc inhib CS)
C=CC[C@H](CC(=O)N(CCO)Cc1ccccc1)C(=O)N[C@H](COC(=O)[C@@H](CC=C)CC(=O)OC(C)(C)C)c1ccccc1	none (no result: APP 5'UTR act, STAT1 act, FLuc stim CS, NF-kB expr up, FLuc inhib CS)
C/C(=N\OC(=O)c1ccc(Cl)cc1)c1nccs1	FLuc inhib CS 72
Cc1ccc(/C=N/c2sc3c(c2C#N)CCCCC3)o1	STAT1 act 139, FLuc inhib CS 92 (no result: Pf gamet viab)
O=C(Cn1ccc(C(F)(F)F)n1)N/N=C/c1cccs1	none (no result: Pf gamet viab)
C=CCn1c(C)cc(C(=O)Cn2nc(C(=O)O)c3ccccc3c2=O)c1C	FLuc inhib CS 92
CCCN(CCC)CC(O)CN1C(=O)NC(C)(C)C1=O (stereo unspecified)	none
Cn1c(-c2ccc3c(c2)OCO3)cnc1NCc1ccccc1Cl	STAT1 act 139.9
CCCCC(=O)Nc1ccccc1C(=O)OCC(=O)c1ccc2c(c1)OCCO2	STAT1 act 132, FLuc inhib CS 66 (no result: Pf gamet viab)
CCCC(=O)N1CCN(c2nnc(-c3ccccc3)c3ccccc23)CC1	none (no result: APP 5'UTR act, STAT1 act, FLuc stim CS, NF-kB expr up, FLuc inhib CS)
CC1=NN(C(N)=S)C(=O)C1N=Nc1cccc(Cl)c1C (stereo unspecified)	none (no result: APP 5'UTR act, STAT1 act, FLuc stim CS, NF-kB expr up, FLuc inhib CS)
COc1ccc2c(=O)c(-c3ccc(OC)c(OC)c3)coc2c1	none (no result: Pf gamet viab)
O=C(Nc1cc2ccccc2oc1=O)c1ccccc1	FLuc inhib CS 67
Cc1ccccc1-c1nnc(-c2ccccc2C)o1	STAT1 act 130, NF-kB expr up 3.7 (no result: Pf gamet viab)
COc1cc(C2Nc3ccccc3C(=O)N2c2ccccc2OC)ccc1O (stereo unspecified)	none
Fc1ccc(Cn2ccc(-c3cnc(-c4ccccc4)s3)n2)cc1	STAT1 act 131
Cc1ccc(C(NC(=O)NC(C)c2ccccc2)C(Cl)(Cl)Cl)cc1F (stereo unspecified)	none
CCOC(=O)C1=C(NC(=S)NC(=O)c2ccccc2)c2ccccc2CC1(C)CC (stereo unspecified)	none (no result: Pf gamet viab)
Cn1c(=NC(=O)CCl)sc2ccccc21	none
CCN(C)c1ccc(/C=N\n2nnnc2N)cc1	STAT1 act 140.7 (no result: Pf gamet viab)
COc1cc(/C=N/Nc2ccccc2[N+](=O)[O-])cc(OC)c1O	none (no result: Pf gamet viab)
COc1ccc(-c2cn3c4c(sc3n2)CCCC4)cc1	NF-kB expr up 7.4, FLuc inhib CS 91
Cc1cccc(COc2ccc(/C=N/NC(=O)c3nnn(-c4nonc4N)c3COc3ccc(F)cc3)cc2)c1	none (no result: APP 5'UTR act, STAT1 act, FLuc stim CS, NF-kB expr up, FLuc inhib CS)
N#Cc1cnc(SCCc2ccccc2)nc1N	none (no result: Pf gamet viab)
O=c1cccc2n1Cc1cc3ccccc3nc1-2	STAT1 act 135
Cc1cc(NCCCn2ccnc2)n2ncc(-c3ccc(Cl)cc3)c2n1	APP 5'UTR act 253.3, STAT1 act 155.7
COc1ccc(C(=O)Nc2cc(OC)cc(OC)c2)cc1	STAT1 act 132, FLuc inhib CS 66
Cc1occc1C(=O)N=Nc1c(O)n(C)c2ccccc12	STAT1 act 149.2, FLuc inhib CS 59.6

From PubChem
